We go through 20 compounds from ChEMBL document CHEMBL1671618, “Functional cloning and characterization of the multidrug efflux pumps NorM from Neisseria gonorrhoeae and YdhE from Escherichia coli” (Antimicrob Agents Chemother, 2008).

In brackets after ≈: the same amount, converted by molar mass. Activity calls are given as the source filed them. No cut-off for these calls is given here.

Experiment [1] has as its system Escherichia coli. The experiment can be described thus: Antimicrobial activity against AcrAB-deficient Escherichia coli AG100AX harboring pBAD plasmid after 18 to 24 hrs by two fold dilution method. The format is functional. In a few lines:
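Twofold agar dilution on LB agar containing the antimicrobial, inoculum 10⁴ CFU/spot. Growth was scored after 18–24 h at 37°C, and each MIC determination was repeated at least four times.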

For experiment [2], the system named is Escherichia coli. Briefly: Antimicrobial activity against AcrAB-deficient Escherichia coli AG100AX harboring pBADomegaydhE plasmid containing Escherichia coli multidrug efflux pump YdhE after 18 to 24 hrs by two fold dilution method. The format is functional.
In experiment [3] the test system is Escherichia coli. Briefly: Antimicrobial activity against AcrAB-deficient Escherichia coli AG100AX harboring pBADomeganorM plasmid containing Neisseria gonorrhoeae multidrug efflux pump NorM after 18 to 24 hrs by two fold dilution method. The experiment is classed as functional.
For experiment [4], the target named is T1, Multidrug resistance protein MdtK (Escherichia coli (strain K12), UniProt P37340).
T1 sequence (P37340 whole entry): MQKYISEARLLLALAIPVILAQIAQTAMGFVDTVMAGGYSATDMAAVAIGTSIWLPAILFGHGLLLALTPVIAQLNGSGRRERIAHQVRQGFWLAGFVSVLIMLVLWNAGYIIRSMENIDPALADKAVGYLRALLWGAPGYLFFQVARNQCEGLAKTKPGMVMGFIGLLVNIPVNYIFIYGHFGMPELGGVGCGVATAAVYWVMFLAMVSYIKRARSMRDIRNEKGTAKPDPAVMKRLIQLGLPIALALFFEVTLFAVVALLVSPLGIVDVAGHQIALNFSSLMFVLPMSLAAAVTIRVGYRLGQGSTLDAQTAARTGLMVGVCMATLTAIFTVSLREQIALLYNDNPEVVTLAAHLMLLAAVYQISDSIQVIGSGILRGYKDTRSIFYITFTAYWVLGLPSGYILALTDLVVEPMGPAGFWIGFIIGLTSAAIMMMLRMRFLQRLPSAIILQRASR
Briefly: Binding affinity to Escherichia coli K-12 multidrug efflux protein YdhE […] in presence of 0.02% DDM surfactant by fluorescence polarization assay. Background: Polarisation of emitted light reports the rotation of a fluorescent probe.

Experiment [5] is described as follows: Binding affinity to Neisseria gonorrhoeae FA19 multidrug efflux protein NorM expressed in Escherichia coli AG100AX in presence of 0.02% DDM surfactant by fluorescence polarization assay.
Experiment [6] deals with T2, Multidrug resistance protein MdtK (Escherichia coli (strain K12)) (UniProt P37340).
T2 sequence (whole entry): T1 sequence (P37340 whole entry)
Briefly: Activity of Escherichia coli K-12 multidrug efflux protein YdhE expressed in Escherichia coli AG100AX assessed as reduction in compound accumulation by fluorimetric assay. In a few lines: (§1)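 AG100AX cells carrying the pBAD-based plasmid were grown in LB with 0.01% L-arabinose at 37°C to OD600 1.0, washed, and resuspended to OD600 1.0 in 0.1 M Tris-HCl pH 7.0. Norfloxacin (100 μM final) or ethidium bromide (20 μg/ml final) was added and samples taken over time. CCCP (100 μM final) was added at 15 min. After a further 15 min, CCCP was removed and cells re-energized with 0.4% glucose. Maximum fluorescence was normalized to 100%.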

Experiment [7] concerns Neisseria gonorrhoeae. Briefly: Activity of Neisseria gonorrhoeae FA19 multidrug efflux protein NorM expressed in Escherichia coli AG100AX assessed as reduction in compound accumulation by fluorimetric assay. In outline: as §1
The subject of experiment [8] is Neisseria gonorrhoeae. Briefly: Activity of Neisseria gonorrhoeae FA19 multidrug efflux protein NorM expressed in Escherichia coli AG100AX assessed as reduction in compound accumulation in presence of 100 mM NaCl by fluorimetric assay. In outline:
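Arabinose-induced (0.01%) AG100AX cells at OD600 1.0 were held in 0.1 M Tris-HCl pH 7.0 with ethidium bromide (20 μg/ml final), then 100 mM NaCl, or KCl for comparison, was added. At each time point a 1-ml sample was centrifuged at 4°C and washed, and fluorescence read at ex 500/em 580 nm.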

Experiment [9] concerns the target T2, Multidrug resistance protein MdtK (Escherichia coli (strain K12)). The experiment can be described thus: Inhibition of Escherichia coli K-12 multidrug efflux protein YdhE expressed in Escherichia coli AG100AX assessed as assessed as increase in ethidium bromide accumulation at 100 uM after 15 mins by fluorimetric assay. In outline:
as §1

Experiment [10] has the same target. The experiment can be described thus: Inhibition of Escherichia coli K-12 multidrug efflux protein YdhE expressed in Escherichia coli AG100AX assessed as assessed as increase in Norfloxacin accumulation at 100 uM after 15 mins by fluorimetric assay. In a few lines:
as §1

The subject of experiment [11] is Neisseria gonorrhoeae. Briefly: Inhibition of Neisseria gonorrhoeae FA19 multidrug efflux protein NorM expressed in Escherichia coli AG100AX assessed as increase in ethidium bromide accumulation at 100 uM after 15 mins by fluorimetric assay. In outline: as §1
The test system of experiment [12] is Neisseria gonorrhoeae. The experiment can be described thus: Inhibition of Neisseria gonorrhoeae FA19 multidrug efflux protein NorM expressed in Escherichia coli AG100AX assessed as increase in Norfloxacin accumulation at 100 uM after 15 mins by fluorimetric assay. In outline: as §1

As to `CCn1cc(C(=O)O)c(=O)c2cc(F)c(N3CCNCC3)nc21` [ENOXACIN], the MIC (in general, the lowest concentration that inhibits growth of the organism) in experiment [1] is 0.031 µg/mL (≈ 0.0968 µM); in [2], 0.063 µg/mL (≈ 0.197 µM); in experiment [3] it was 0.063 µg/mL (≈ 0.197 µM).

As for `Nc1ccc2cc3ccc(N)cc3nc2c1` [PROFLAVINE], the MIC came to 6.25 µg/mL (≈ 29.9 µM) in [1], 12.5 µg/mL (≈ 59.7 µM) in [2] and 12.5 µg/mL (≈ 59.7 µM) in [3].

Regarding GENTAMICIN, the MIC in experiment [1], in experiment [2] and in [3] was 2.5 µg/mL in each case.

For `COc1ccc2cc3[n+](cc2c1OC)CCc1cc2c(cc1-3)OCO2.[Cl-]` [BERBERINE CHLORIDE], the MIC in experiment [1] is 31.2 µg/mL; in [2], 250 µg/mL; in experiment [3], 250 µg/mL.

For `COc1cccc2c1C(=O)c1c(O)c3c(c(O)c1C2=O)C[C@@](O)(C(=O)CO)C[C@@H]3O[C@H]1C[C@H](N)[C@H](O)[C@H](C)O1` [DOXORUBICIN], the MIC in experiment [1] was determined as 1.56 µg/mL (≈ 2.87 µM); in [2], 6.25 µg/mL (≈ 11.5 µM); in experiment [3] it was 6.25 µg/mL (≈ 11.5 µM).

Take `CC[n+]1c(-c2ccccc2)c2cc(N)ccc2c2ccc(N)cc21.[Br-]` [HOMIDIUM BROMIDE]: the Kd (commonly a measure of binding affinity in units of concentration) in experiment [4] worked out at 9.8 µM; in experiment [5], 12.3 µM. Moreover, the MIC is 7.81 µg/mL in [1], 15.6 µg/mL in experiment [2] and 15.6 µg/mL in experiment [3]. In addition, the outcome in experiment [6], in [7] and in [8] was Active.

Regarding `CCn1cc(C(=O)O)c(=O)c2cc(F)c(N3CCNCC3)cc21` [NORFLOXACIN], the values for the equilibrium dissociation constant (Kd) in experiment [4] and in [5] were 98.4 µM and 126 µM, respectively. For the same compound, the minimum inhibitory concentration (MIC) in experiment [1] was 0.008 µg/mL (≈ 0.0251 µM); in experiment [2], 0.016 µg/mL (≈ 0.0501 µM); in experiment [3] it was 0.032 µg/mL (≈ 0.1 µM). In addition, the result in experiment [8] was Active.

On to `C[n+]1ccc(-c2cc[n+](C)cc2)cc1.[Cl-].[Cl-]` [PARAQUAT DICHLORIDE], for which the MIC in experiment [1], in experiment [2] and in experiment [3] was 156 µg/mL in each case.

Consider `N#CC(C#N)=NNc1cccc(Cl)c1` [CARBONYL CYANIDE M-CHLOROPHENYLHYDRAZONE], for which the inhibition entry in [9], in [10], in experiment [11] and in [12] was “Active” in each case. The MIC in experiment [1], in [2] and in experiment [3] was 6.25 µg/mL (≈ 30.5 µM) each time.

For the compound `CN(C)c1ccc(O)c2c1C[C@H]1C[C@H]3[C@H](N(C)C)C(O)=C(C(N)=O)C(=O)[C@@]3(O)C(O)=C1C2=O` [MINOCYCLINE], the minimum inhibitory concentration (MIC) in [1], in [2] and in experiment [3] was 0.625 µg/mL (≈ 1.37 µM) each time.

Turning to `CN(C)c1ccc(C(=C2C=CC(=[N+](C)C)C=C2)c2ccc(N(C)C)cc2)cc1.[Cl-]` [GENTIAN VIOLET], the results for the minimum inhibitory concentration (MIC) in [1], in [2] and in [3] were 0.625 µg/mL, 2.5 µg/mL and 2.5 µg/mL, respectively.

For `CCn1cc(C(=O)O)c(=O)c2ccc(C)nc21` [NALIDIXIC ACID], the MIC in experiment [1], in experiment [2] and in [3] was 0.625 µg/mL (≈ 2.69 µM) in each case.

For the compound `O=C(O)c1cn(C2CC2)c2cc(N3CCNCC3)c(F)cc2c1=O` [CIPROFLOXACIN], the equilibrium dissociation constant (Kd) was found to be 90.9 µM in [4] and 121 µM in [5]. Further, the result in [6] and in experiment [7] was Active.

Turning to `CO[C@@H]1[C@@H](OC(N)=O)[C@@H](O)[C@H](Oc2ccc3c(O)c(NC(=O)c4ccc(O)c(CC=C(C)C)c4)c(=O)oc3c2C)OC1(C)C` [NOVOBIOCIN], the figures for the MIC in experiment [1], in experiment [2] and in experiment [3] were 1.56 µg/mL (≈ 2.55 µM), 3.12 µg/mL (≈ 5.1 µM) and 3.12 µg/mL (≈ 5.1 µM), respectively.

For `CN[C@@H]1[C@H](O[C@H]2[C@H](O[C@H]3[C@H](O)[C@@H](O)[C@H](N=C(N)N)[C@@H](O)[C@@H]3N=C(N)N)O[C@@H](C)[C@]2(O)C=O)O[C@@H](CO)[C@H](O)[C@H]1O` [STREPTOMYCIN], the MIC in experiment [1], in [2] and in experiment [3] was > 50000 µg/mL each time.

For the compound `O=C(N[C@H](CO)[C@H](O)c1ccc([N+](=O)[O-])cc1)C(Cl)Cl` [CHLORAMPHENICOL], the MIC in experiment [1], in experiment [2] and in experiment [3] was 0.625 µg/mL (≈ 1.93 µM) throughout.

With `CN(C)[C@@H]1C(O)=C(C(N)=O)C(=O)[C@@]2(O)C(O)=C3C(=O)c4c(O)cccc4[C@@](C)(O)[C@H]3C[C@@H]12` [TETRACYCLINE], the minimum inhibitory concentration (MIC) in [1], in experiment [2] and in [3] was 1.25 µg/mL (≈ 2.81 µM) each time.

Regarding `[Cl-].c1ccc([P+](c2ccccc2)(c2ccccc2)c2ccccc2)cc1` [TETRAPHENYLPHOSPHONIUM CHLORIDE], the MIC in [1] was 12.5 µg/mL; in experiment [2], 25 µg/mL; in experiment [3], 25 µg/mL.

`CCn1cc(C(=O)O)c(=O)c2cc(F)c(N3CCNC(C)C3)c(F)c21` (stereo not drawn) [LOMEFLOXACIN]: the values for the minimum inhibitory concentration (MIC) in [1], in [2] and in [3] were 0.016 µg/mL (≈ 0.0455 µM), 0.016 µg/mL (≈ 0.0455 µM) and 0.032 µg/mL (≈ 0.0911 µM), respectively.

For `CN[C@H](CC(C)C)C(=O)N[C@H]1C(=O)N[C@@H](CC(N)=O)C(=O)N[C@H]2C(=O)N[C@H]3C(=O)N[C@H](C(=O)N[C@H](C(=O)O)c4cc(O)cc(O)c4-c4cc3ccc4O)[C@H](O)c3ccc(c(Cl)c3)Oc3cc2cc(c3O[C@@H]2O[C@H](CO)[C@@H](O)[C@H](O)[C@H]2O[C@H]2C[C@](C)(N)[C@H](O)[C@H](C)O2)Oc2ccc(cc2Cl)[C@H]1O` [VANCOMYCIN], the minimum inhibitory concentration (MIC) in [1], in experiment [2] and in [3] was 250 µg/mL (≈ 173 µM) each time.
